ChEMBL document CHEMBL1833804, “Discovery of N-(3-(1-methyl-1,2,3,6-tetrahydropyridin-4-yl)-1H-indol-6-yl) thiophene-2-carboximidamide as a selective inhibitor of human neuronal nitric oxide synthase (nNOS) for the treatment of pain” (J Med Chem, 2011)
Calls of active or inactive are those of the source. No cut-off for these calls is given here.

Assays:
[1] = molecular target: T1, Nitric oxide synthase 3 (Homo sapiens, UniProt P29474); assay: Inhibition of human recombinant eNOS expressed in Sf9 cells assessed as inhibition of conversion of [3H]-L-arginine to [3H]-L-citrulline after 45 mins by liquid scintillation counting
T1 sequence (P29474 whole entry): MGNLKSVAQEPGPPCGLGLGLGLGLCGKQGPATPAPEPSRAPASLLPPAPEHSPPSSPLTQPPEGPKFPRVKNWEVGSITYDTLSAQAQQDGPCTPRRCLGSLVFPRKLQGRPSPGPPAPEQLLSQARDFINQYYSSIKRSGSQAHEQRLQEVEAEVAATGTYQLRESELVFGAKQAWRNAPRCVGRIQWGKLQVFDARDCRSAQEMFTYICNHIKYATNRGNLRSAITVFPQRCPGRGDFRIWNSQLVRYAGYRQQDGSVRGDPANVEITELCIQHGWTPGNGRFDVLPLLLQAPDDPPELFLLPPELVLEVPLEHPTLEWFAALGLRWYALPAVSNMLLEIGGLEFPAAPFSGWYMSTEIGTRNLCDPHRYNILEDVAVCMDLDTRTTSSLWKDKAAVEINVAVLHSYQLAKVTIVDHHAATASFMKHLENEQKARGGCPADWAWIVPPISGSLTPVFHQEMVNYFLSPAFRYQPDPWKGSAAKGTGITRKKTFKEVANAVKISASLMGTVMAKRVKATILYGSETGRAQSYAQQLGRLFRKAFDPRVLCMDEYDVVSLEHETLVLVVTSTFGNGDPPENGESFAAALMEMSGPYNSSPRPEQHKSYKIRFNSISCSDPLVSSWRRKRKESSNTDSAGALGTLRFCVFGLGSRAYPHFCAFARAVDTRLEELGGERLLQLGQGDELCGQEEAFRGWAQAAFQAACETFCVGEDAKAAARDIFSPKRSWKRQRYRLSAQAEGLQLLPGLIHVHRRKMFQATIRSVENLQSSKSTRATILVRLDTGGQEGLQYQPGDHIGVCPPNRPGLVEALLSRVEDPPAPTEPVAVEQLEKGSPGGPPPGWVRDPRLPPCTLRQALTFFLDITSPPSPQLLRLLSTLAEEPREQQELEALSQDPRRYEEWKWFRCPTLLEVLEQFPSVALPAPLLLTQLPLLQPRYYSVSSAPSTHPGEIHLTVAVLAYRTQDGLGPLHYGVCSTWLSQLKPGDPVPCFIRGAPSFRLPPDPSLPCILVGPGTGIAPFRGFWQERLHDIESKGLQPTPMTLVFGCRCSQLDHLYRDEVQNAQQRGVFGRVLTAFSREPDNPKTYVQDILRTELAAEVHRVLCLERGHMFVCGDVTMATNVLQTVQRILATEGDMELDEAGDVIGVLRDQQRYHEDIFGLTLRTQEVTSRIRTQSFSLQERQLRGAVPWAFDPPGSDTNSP
Outline: (§1)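 Recombinant human eNOS or nNOS from baculovirus-infected Sf9 cells in 40 mM HEPES pH 7.4 with 2.4 mM CaCl2, 1 mM MgCl2, 1 mg/mL BSA, 1 mM EDTA, 1 mM DTT, 1 μM FMN, 1 μM FAD, 10 μM BH4, 1 mM NADPH and 1.2 μM CaM. Compound preincubated 15 min at RT, then [3H]-L-arginine conversion ran 45 min at 37 °C. Stopped with pH 5.5 HEPES/EGTA/EDTA buffer. [3H]-citrulline separated on Dowex and counted by scintillation. Duplicates.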

[2] = molecular target: Nitric oxide sythases; iNOS & nNOS (Homo sapiens) (UniProt P29475+P35228); assay: Selectivity ratio of IC50 for human recombinant iNOS to IC50 for human recombinant nNOS
Outline: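 Recombinant human nNOS and iNOS were expressed in baculovirus-infected Sf9 cells, and the assay measured [³H]-L-arginine to [³H]-L-citrulline conversion. nNOS buffer: 40 mM HEPES pH 7.4 with CaCl₂, MgCl₂, BSA, 1 mM NADPH and 1.2 μM CaM. iNOS buffer: 100 mM HEPES pH 7.4 with 120 μM NADPH and 100 nM CaM. Compound was preincubated 15 min at RT, then reacted 45 min at 37 °C. Citrulline was separated on DOWEX and counted by scintillation, in duplicate. The ratio is IC50 iNOS/IC50 nNOS.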

[3] = molecular target: Nitric oxide synthase 1 (Homo sapiens, UniProt P29475); assay: Inhibition of human recombinant nNOS expressed in Sf9 cells assessed as inhibition of conversion of [3H]-L-arginine to [3H]-L-citrulline after 45 mins by liquid scintillation counting; outline: as §1
[4] = molecular target: T2, Cytochrome P450 3A4 (Homo sapiens, UniProt P08684); assay: Inhibition of CYP3A4 using BQ as substrate; assay type: ADME
Outline: (§2)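 Insect-cell microsomes expressing single human CYP isozymes, incubated at 37 °C with an NADPH regenerating system (NADP+, glucose-6-phosphate, G6P dehydrogenase, MgCl2) and an isozyme-specific fluorogenic substrate. Formation of the fluorescent metabolite was measured with and without test compound across 0.0457–100 μM. An enzyme-selective inhibitor served as positive control. Duplicate determinations, IC50 reported.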

[5] = molecular target: Cytochrome P450 2D6 (Homo sapiens, UniProt P10635); assay: Inhibition of CYP2D6 using AMMC as substrate; assay type: ADME; outline: as §2
[6] = molecular target: T2, Cytochrome P450 3A4; assay: Inhibition of CYP3A4 using BFC as substrate; assay type: ADME; outline: as §2
[7] = molecular target: T3, Cytochrome P450 1A2 (Homo sapiens, UniProt P05177); assay: Inhibition of CYP1A2 using CEC as substrate; assay type: ADME; outline: as §2
T3 sequence (P05177 whole entry): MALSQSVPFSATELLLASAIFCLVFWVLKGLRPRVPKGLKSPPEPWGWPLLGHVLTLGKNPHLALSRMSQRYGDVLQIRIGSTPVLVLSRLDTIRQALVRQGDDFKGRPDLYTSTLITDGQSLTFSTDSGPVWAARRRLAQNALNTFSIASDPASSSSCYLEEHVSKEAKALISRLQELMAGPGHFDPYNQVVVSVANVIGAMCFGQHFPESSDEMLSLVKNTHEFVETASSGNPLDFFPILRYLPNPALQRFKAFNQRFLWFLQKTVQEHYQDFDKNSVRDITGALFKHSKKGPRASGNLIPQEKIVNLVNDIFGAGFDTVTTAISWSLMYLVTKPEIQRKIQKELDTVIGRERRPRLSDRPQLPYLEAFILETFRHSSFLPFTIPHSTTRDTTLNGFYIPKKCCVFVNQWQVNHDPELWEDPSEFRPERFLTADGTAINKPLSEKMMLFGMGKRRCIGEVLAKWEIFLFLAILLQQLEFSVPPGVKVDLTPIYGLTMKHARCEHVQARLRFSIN

[8] = molecular target: Cytochrome P450 2C9 (Homo sapiens, UniProt P11712); assay: Inhibition of CYP2C9 using MFC as substrate; assay type: ADME; outline: as §2
[9] = molecular target: Cytochrome P450 2C19 (Homo sapiens, UniProt P33261); assay: Inhibition of CYP2C19 using CEC as substrate; assay type: ADME; outline: as §2
[10] = molecular target: Nitric oxide synthase, inducible (Homo sapiens, UniProt P35228); assay: Inhibition of human recombinant iNOS expressed in Sf9 cells assessed as inhibition of conversion of [3H]-L-arginine to [3H]-L-citrulline after 45 mins by liquid scintillation counting
Outline: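 Recombinant human iNOS from baculovirus-infected Sf9 cells in 100 mM HEPES pH 7.4 with 1 mM CaCl2, 1 mM EDTA, 1 mM DTT, 1 μM FMN, 1 μM FAD, 10 μM BH4, 120 μM NADPH and 100 nM CaM. Compound preincubated 15 min at RT, then 45 min at 37 °C. [3H]-citrulline from [3H]-L-arginine separated on Dowex and counted by scintillation. Duplicates.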

[11] = species: Homo sapiens; assay: Antimigraine activity in migraine patients relative to placebo treated control; assay type: functional
[12] = molecular target: T4, Nitric oxide synthase 3 (Homo sapiens) (UniProt P29474); assay: Inhibition of eNOS in human arteries precontracted with U46619 assessed as inhibition of acteylcholine-induced vasorelaxation after 50 mins
T4 sequence (whole entry): T1 sequence (P29474 whole entry)
Outline: (§3)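 Human resistance artery rings of about 2 mm from surgical explants, wire-mounted in myograph baths of Krebs-bicarbonate PSS gassed with 95% O2/5% CO2 at 37 °C. Rings equilibrated at least 30 min with washes every 15 min, then standardised. Isometric tension recorded during ACh relaxation (10^-10 to 10^-5 M).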

[13] = molecular target: T4, Nitric oxide synthase 3 (Homo sapiens); assay: Inhibition of eNOS in human arteries precontracted with U46619 assessed as inhibition of acteylcholine-induced vasorelaxation at 100 uM after 50 mins in the presence of 1 mM L-arginine; outline: as §3
[14] = test system: Gerbillinae; assay: Neuroprotective activity in gerbil cerebral ischemia model; assay type: functional
[15] = molecular target: T4, Nitric oxide synthase 3 (Homo sapiens); assay: Inhibition of eNOS in human arteries precontracted with U46619 assessed as inhibition of acteylcholine-induced vasorelaxation at 1 to 100 uM after 50 mins in the presence of 1 mM L-arginine; outline: as §3
[16] = molecular target: T4, Nitric oxide synthase 3 (Homo sapiens); assay: Inhibition of eNOS in human arteries precontracted with U46619 assessed as inhibition of acteylcholine-induced vasorelaxation at 1 to 100 uM after 50 mins; outline: as §3
[17] = test system: Rattus norvegicus; assay: Analgesic activity in rat SNL model assessed as reversal of thermal hyperalgesia at 60 mg/kg, ip administered as single dose measured at 90 mins; assay type: functional; conditions: route intraperitoneal
Outline: (§4)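 Rat Chung model: L5 and L6 spinal nerves tightly ligated with 4-0 silk distal to the DRG under halothane anaesthesia, animals recovered in individual cages. Single intraperitoneal dose, 10 or 60 mg/kg. Read-out was paw withdrawal latency to radiant heat, expressed as percent reversal of thermal hyperalgesia over time after dosing.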

[18] = test system: Rattus norvegicus; assay: Analgesic activity in ip dosed rat spinal nerve ligation model assessed as reversal of thermal hyperalgesia measured after 60 to 120 mins; assay type: functional, organism-based; outline: as §4

Nitric oxide synthase 1, sequence (P29475 whole entry): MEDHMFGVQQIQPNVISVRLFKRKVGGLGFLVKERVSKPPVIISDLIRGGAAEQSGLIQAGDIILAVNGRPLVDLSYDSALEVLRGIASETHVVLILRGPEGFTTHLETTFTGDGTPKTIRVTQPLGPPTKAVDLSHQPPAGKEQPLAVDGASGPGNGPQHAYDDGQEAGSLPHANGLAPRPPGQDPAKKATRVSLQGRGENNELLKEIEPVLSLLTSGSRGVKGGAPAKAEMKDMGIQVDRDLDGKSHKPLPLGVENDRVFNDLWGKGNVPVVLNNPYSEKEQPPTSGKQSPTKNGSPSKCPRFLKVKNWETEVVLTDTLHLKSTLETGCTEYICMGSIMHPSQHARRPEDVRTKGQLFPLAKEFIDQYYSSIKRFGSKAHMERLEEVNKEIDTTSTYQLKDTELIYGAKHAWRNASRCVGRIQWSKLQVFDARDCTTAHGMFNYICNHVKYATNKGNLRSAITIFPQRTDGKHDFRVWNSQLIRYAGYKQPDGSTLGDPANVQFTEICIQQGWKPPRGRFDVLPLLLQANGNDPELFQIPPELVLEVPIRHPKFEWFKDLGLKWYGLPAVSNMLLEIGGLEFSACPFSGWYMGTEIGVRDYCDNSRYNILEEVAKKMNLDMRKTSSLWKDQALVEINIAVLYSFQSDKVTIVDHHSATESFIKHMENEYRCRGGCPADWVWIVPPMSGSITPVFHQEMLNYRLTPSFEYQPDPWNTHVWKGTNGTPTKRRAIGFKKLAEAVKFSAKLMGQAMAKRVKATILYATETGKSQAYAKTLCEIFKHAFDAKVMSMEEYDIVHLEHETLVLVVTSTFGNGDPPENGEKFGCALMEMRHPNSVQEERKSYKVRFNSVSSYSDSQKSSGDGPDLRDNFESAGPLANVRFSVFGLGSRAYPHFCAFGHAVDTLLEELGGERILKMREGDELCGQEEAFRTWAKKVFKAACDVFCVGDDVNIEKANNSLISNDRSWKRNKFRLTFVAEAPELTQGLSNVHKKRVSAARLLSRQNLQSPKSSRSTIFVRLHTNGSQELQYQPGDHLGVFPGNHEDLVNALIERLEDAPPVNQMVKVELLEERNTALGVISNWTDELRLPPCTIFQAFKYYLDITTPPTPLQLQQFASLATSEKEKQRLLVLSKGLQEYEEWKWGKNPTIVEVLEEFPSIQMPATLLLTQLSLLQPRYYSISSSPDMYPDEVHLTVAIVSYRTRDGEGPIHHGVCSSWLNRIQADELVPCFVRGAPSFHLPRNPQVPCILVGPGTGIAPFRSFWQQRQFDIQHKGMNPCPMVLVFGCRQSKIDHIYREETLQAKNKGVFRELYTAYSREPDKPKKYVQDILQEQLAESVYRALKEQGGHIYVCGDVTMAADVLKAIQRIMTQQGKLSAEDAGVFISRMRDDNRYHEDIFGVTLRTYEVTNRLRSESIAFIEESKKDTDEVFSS
Nitric oxide sythases; iNOS & nNOS (Homo sapiens), sequence (P29475 whole entry, looked up): as the sequence (P29475 whole entry) above
Nitric oxide sythases; iNOS & nNOS (Homo sapiens), sequence (P35228 whole entry, looked up): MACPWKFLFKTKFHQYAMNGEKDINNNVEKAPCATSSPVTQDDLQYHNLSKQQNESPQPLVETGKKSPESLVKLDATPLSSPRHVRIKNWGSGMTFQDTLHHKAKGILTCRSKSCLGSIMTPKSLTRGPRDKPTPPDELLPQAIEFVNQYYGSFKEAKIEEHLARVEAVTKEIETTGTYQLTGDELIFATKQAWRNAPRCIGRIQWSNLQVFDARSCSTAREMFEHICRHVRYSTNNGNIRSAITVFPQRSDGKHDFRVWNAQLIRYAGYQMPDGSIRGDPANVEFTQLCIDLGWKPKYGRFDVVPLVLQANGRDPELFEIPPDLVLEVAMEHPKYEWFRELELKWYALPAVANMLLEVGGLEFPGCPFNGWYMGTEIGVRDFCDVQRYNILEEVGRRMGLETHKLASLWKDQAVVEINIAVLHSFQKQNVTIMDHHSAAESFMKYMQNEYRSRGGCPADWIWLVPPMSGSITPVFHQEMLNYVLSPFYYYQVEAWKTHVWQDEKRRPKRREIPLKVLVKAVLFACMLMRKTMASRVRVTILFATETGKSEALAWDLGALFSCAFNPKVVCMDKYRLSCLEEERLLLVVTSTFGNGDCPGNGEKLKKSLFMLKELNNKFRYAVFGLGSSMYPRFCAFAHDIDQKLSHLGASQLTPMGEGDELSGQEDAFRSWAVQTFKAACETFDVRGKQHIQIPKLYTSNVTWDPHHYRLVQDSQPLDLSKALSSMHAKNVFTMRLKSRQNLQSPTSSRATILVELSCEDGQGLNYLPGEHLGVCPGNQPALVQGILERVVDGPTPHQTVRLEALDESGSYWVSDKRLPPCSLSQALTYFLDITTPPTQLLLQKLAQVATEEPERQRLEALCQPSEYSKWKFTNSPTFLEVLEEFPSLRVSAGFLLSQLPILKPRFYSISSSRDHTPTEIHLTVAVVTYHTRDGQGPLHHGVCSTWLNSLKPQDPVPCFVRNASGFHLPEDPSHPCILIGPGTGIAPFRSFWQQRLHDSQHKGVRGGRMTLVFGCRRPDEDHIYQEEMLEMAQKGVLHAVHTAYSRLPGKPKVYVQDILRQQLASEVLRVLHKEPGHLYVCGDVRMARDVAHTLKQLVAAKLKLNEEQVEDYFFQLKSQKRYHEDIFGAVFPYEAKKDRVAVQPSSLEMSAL
Nitric oxide synthase, inducible, sequence (P35228 whole entry): as the sequence (P35228 whole entry, looked up) above
T2 sequence (P08684 whole entry): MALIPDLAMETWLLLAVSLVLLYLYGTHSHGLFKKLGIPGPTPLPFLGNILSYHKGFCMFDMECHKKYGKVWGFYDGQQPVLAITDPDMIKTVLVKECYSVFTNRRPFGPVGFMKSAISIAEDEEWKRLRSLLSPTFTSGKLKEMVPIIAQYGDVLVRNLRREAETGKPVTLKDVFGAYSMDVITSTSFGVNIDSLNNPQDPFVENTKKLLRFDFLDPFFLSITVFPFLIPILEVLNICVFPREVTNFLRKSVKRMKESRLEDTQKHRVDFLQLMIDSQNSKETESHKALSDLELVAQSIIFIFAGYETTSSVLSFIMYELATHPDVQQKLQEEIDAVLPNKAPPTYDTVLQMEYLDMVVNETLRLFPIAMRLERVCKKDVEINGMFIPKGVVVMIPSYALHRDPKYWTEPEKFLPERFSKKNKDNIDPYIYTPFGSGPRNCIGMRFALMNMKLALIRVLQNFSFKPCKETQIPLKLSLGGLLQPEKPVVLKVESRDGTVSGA
Cytochrome P450 2D6, sequence (P10635 whole entry): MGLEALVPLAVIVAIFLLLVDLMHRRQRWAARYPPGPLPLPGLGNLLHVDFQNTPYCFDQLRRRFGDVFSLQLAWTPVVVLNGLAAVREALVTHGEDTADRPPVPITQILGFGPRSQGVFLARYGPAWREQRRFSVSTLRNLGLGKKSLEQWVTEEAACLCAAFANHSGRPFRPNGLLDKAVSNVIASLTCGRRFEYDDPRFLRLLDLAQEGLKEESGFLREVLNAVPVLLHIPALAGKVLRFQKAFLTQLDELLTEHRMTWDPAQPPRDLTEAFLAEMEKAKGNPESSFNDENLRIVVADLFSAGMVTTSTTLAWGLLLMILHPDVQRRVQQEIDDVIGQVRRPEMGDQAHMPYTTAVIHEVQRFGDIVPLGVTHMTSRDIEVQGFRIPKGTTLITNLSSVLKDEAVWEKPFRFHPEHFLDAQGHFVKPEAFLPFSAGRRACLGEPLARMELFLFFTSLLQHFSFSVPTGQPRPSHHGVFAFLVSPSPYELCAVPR
Cytochrome P450 2C9, sequence (P11712 whole entry): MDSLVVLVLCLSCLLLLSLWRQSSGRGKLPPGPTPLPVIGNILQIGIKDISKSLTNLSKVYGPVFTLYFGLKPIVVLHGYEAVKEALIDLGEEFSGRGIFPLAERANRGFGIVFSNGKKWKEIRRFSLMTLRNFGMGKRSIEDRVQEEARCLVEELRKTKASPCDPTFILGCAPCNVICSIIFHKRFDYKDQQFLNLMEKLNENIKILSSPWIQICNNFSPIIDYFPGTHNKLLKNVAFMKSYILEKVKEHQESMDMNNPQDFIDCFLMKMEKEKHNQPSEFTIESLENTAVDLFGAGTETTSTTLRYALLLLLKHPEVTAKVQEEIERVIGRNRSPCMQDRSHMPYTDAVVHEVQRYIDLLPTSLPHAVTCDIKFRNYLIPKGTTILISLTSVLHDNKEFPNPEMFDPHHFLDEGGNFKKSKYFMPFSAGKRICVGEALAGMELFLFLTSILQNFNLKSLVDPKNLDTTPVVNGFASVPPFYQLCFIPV
Cytochrome P450 2C19, sequence (P33261 whole entry): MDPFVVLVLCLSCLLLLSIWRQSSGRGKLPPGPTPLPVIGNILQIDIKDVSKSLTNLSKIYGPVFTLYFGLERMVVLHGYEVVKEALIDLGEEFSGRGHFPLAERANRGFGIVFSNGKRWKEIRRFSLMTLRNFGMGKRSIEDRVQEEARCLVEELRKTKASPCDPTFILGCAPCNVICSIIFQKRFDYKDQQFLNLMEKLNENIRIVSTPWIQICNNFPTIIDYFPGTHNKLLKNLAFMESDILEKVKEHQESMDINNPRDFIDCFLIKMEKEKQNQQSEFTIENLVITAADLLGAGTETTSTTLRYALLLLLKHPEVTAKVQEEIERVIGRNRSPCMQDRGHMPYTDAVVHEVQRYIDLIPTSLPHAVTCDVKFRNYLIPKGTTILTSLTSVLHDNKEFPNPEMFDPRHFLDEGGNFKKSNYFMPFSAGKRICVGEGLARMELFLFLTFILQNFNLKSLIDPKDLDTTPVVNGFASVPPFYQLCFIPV

Structure (SMILES)	IC50 [1] [µM]	Ratio IC50 [2]	IC50 [3] [µM]	IC50 [10] [µM]	further results
CN1CCC(c2c[nH]c3cc(NC(=N)c4cccs4)ccc23)CC1	10.7	78	0.12	–	–
Cl.Cl.N=C(Nc1ccc2c(C3CN4CCC3CC4)c[nH]c2c1)c1cccs1 (single isomer, unassigned; enantiomer 2)	40.6	–	0.45	139	IC50 [4]: > 100 µM; IC50 [5]: > 100 µM; IC50 [6]: 100 µM; IC50 [7]: Not Active; IC50 [8]: Not Active; IC50 [9]: 49.6 µM
CNC(=N)NCCC[C@H](N)C(=O)O.Cl.Cl	–	–	–	–	Activity [11]: 67%
COC(=O)[C@@H](N)CCCNC(=N)N[N+](=O)[O-]	0.68	1.2	0.69	0.83	inhibition [12]: Dose-dependent effect; inhibition [13]: inactive
N=C(Nc1ccc(CCNCc2cccc(Cl)c2)cc1)c1cccs1	–	–	–	–	Activity [14]: 44%
N=C(Nc1ccc2c(C3CN4CCC3CC4)c[nH]c2c1)c1cccs1 (single isomer, unassigned; enantiomer 1) [listing 1 of 2 here]	23.3	–	0.53	52.1	–
FC(F)(F)c1ccccc1-n1ccnc1	–	–	–	–	Activity [14]: 8%
N=C(Nc1ccc2c(C3CN4CCC3CC4)c[nH]c2c1)c1cccs1 (racemic) [listing 1 of 2 here]	33.3	–	1.23	18.4	–
CN1CCC(c2c[nH]c3cc(NC(=N)c4cccs4)ccc23)C1 (stereo unspecified)	–	13	–	2.6	–
N=C(Nc1ccc2c(C3CN4CCC3CC4)c[nH]c2c1)c1cccs1 (single isomer, unassigned; enantiomer 1) [listing 2 of 2 here]	–	98	–	–	–
CN1CCC[C@@H]1CCn1ccc2ccc(/N=C(\N)c3cccs3)cc21	–	225	–	–	–
O=[N+]([O-])c1cccc2cn[nH]c12 [7-NITROINDAZOLE]	–	–	–	–	Activity [14]: 22%
N=C(Nc1ccc2c(C3=CN4CCC3CC4)c[nH]c2c1)c1cccs1	–	6	1.5	8.4	–
N=C(Nc1ccc2c(C3CN4CCC3CC4)c[nH]c2c1)c1cccs1 (single isomer, unassigned; enantiomer 2)	–	309	–	–	–
CN1CC=C(c2c[nH]c3cc(NC(=N)c4cccs4)ccc23)CC1.Cl.Cl	26.5	15	0.8	12.3	IC50 [4]: > 100 µM; IC50 [5]: 63.2 µM; IC50 [6]: 74.8 µM; inhibition [15]: inactive; IC50 ([7]; read-out: IC50): > 100 µM; IC50 ([8]; read-out: IC50): 72.7 µM; inhibition [16]: inactive; IC50 [9]: 40.1 µM; Activity [17]: 67%; Activity [18]: Dose-dependent effect
N=C(Nc1ccc2c(C3CN4CCC3CC4)c[nH]c2c1)c1cccs1 (racemic) [listing 2 of 2 here]	–	15	–	–	–
